Measurements: article PMC9321909 (British Journal of Haematology, 2022)

Tested on: relapsed/refractory B‐cell malignancies
Assay: Anti-tumour activity assessment by disease-specific tumour response criteria
Type: in vivo, human (Chinese patients)
Method in brief: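 Oral test compound at 320 mg QD or 160 mg BID until progression or unacceptable toxicity. Investigators assessed response every 12 weeks for one year after the first dose, then every 24 weeks. Criteria were iwCLL for CLL, NCI Working Group NHL criteria for SLL, FL, MZL and MCL, and International Workshops on WM criteria for WM. 95% CIs for rates were computed by Clopper–Pearson.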

[1] = part I, 160 mg BID, CLL/SLL (n = 5)
[2] = part I, 160 mg BID, NHL (n = 5)
[3] = part I, 160 mg BID, Total (N = 11)
[4] = part I, 320 mg QD, CLL/SLL (n = 4)
[5] = part I, 320 mg QD, Total (N = 10)

C=CC(=O)N1CCC([C@@H]2CCNc3c(C(N)=O)c(-c4ccc(Oc5ccccc5)cc4)nn32)CC1 [zanubrutinib]
Best overall response: CR (CLL/SLL (n = 9)): 3 (33.3) n (%)
Best overall response: CRi (CLL/SLL (n = 9)): 0 (0.0) n (%)
Best overall response: Discontinued prior to first assessment (CLL/SLL (n = 9)): 0 (0.0) n (%)
Best overall response: MR (CLL/SLL (n = 9)): 0 (0.0) n (%)
Best overall response: PD (CLL/SLL (n = 9)): 0 (0.0) n (%)
Best overall response: PR (CLL/SLL (n = 9)): 5 (55.6) n (%)
Best overall response: PR‐L (CLL/SLL (n = 9)): 1 (11.1) n (%)
Best overall response: Stable disease (CLL/SLL (n = 9)): 0 (0.0) n (%)
Best overall response: VGPR (CLL/SLL (n = 9)): 0 (0.0) n (%)
Complete response rate (CLL/SLL (n = 9)): 3 (33.3) n (%)
Overall response rate (CLL/SLL (n = 9)): 9 (100.0) n (%)
Partial response rate (PR or better) (CLL/SLL (n = 9)): 8 (88.9) n (%)
median PFS (CLL/SLL patients): 44.3 months
Best overall response: CR (FL (n = 26)): 4 (15.4) n (%)
Best overall response: CRi (FL (n = 26)): 0 (0.0) n (%)
Best overall response: Discontinued prior to first assessment (FL (n = 26)): 3 (11.5) n (%)
Best overall response: MR (FL (n = 26)): 0 (0.0) n (%)
Best overall response: PD (FL (n = 26)): 4 (15.4) n (%)
Best overall response: PR (FL (n = 26)): 8 (30.8) n (%)
Best overall response: PR‐L (FL (n = 26)): 0 (0.0) n (%)
Best overall response: Stable disease (FL (n = 26)): 7 (26.9) n (%)
Best overall response: VGPR (FL (n = 26)): 0 (0.0) n (%)
Complete response rate (FL (n = 26)): 4 (15.4) n (%)
Overall response rate (FL (n = 26)): 12 (46.2) n (%)
Partial response rate (PR or better) (FL (n = 26)): 12 (46.2) n (%)
Best overall response: CR (MCL (n = 2)): 1 (50.0) n (%)
Best overall response: CRi (MCL (n = 2)): 0 (0.0) n (%)
Best overall response: Discontinued prior to first assessment (MCL (n = 2)): 0 (0.0) n (%)
Best overall response: MR (MCL (n = 2)): 0 (0.0) n (%)
Best overall response: PD (MCL (n = 2)): 0 (0.0) n (%)
Best overall response: PR (MCL (n = 2)): 0 (0.0) n (%)
Best overall response: PR‐L (MCL (n = 2)): 0 (0.0) n (%)
Best overall response: Stable disease (MCL (n = 2)): 1 (50.0) n (%)
Best overall response: VGPR (MCL (n = 2)): 0 (0.0) n (%)
Complete response rate (MCL (n = 2)): 1 (50.0) n (%)
Overall response rate (MCL (n = 2)): 1 (50.0) n (%)
Partial response rate (PR or better) (MCL (n = 2)): 1 (50.0) n (%)
Best overall response: CR (MZL (n = 5)): 0 (0.0) n (%)
Best overall response: CRi (MZL (n = 5)): 0 (0.0) n (%)
Best overall response: Discontinued prior to first assessment (MZL (n = 5)): 2 (40.0) n (%)
Best overall response: MR (MZL (n = 5)): 0 (0.0) n (%)
Best overall response: PD (MZL (n = 5)): 0 (0.0) n (%)
Best overall response: PR (MZL (n = 5)): 0 (0.0) n (%)
Best overall response: PR‐L (MZL (n = 5)): 0 (0.0) n (%)
Best overall response: Stable disease (MZL (n = 5)): 3 (60.0) n (%)
Best overall response: VGPR (MZL (n = 5)): 0 (0.0) n (%)
Complete response rate (MZL (n = 5)): 0 (0.0) n (%)
Overall response rate (MZL (n = 5)): 0 (0.0) n (%)
Partial response rate (PR or better) (MZL (n = 5)): 0 (0.0) n (%)
Best overall response: CR (Total (N = 44)): 8 (18.2) n (%)
Best overall response: CRi (Total (N = 44)): 0 (0.0) n (%)
Best overall response: Discontinued prior to first assessment (Total (N = 44)): 5 (11.4) n (%)
Best overall response: MR (Total (N = 44)): 0 (0.0) n (%)
Best overall response: PD (Total (N = 44)): 4 (9.1) n (%)
Best overall response: PR (Total (N = 44)): 14 (31.8) n (%)
Best overall response: PR‐L (Total (N = 44)): 1 (2.3) n (%)
Best overall response: Stable disease (Total (N = 44)): 12 (27.3) n (%)
Best overall response: VGPR (Total (N = 44)): 0 (0.0) n (%)
Complete response rate (Total (N = 44)): 8 (18.2) n (%)
Overall response rate (Total (N = 44)): 23 (52.3) n (%)
Partial response rate (PR or better) (Total (N = 44)): 22 (50.0) n (%)
Best overall response: CR (WM (n = 2)): 0 (0.0) n (%)
Best overall response: CRi (WM (n = 2)): 0 (0.0) n (%)
Best overall response: Discontinued prior to first assessment (WM (n = 2)): 0 (0.0) n (%)
Best overall response: MR (WM (n = 2)): 0 (0.0) n (%)
Best overall response: PD (WM (n = 2)): 0 (0.0) n (%)
Best overall response: PR (WM (n = 2)): 1 (50.0) n (%)
Best overall response: PR‐L (WM (n = 2)): 0 (0.0) n (%)
Best overall response: Stable disease (WM (n = 2)): 1 (50.0) n (%)
Best overall response: VGPR (WM (n = 2)): 0 (0.0) n (%)
Complete response rate (WM (n = 2)): 0 (0.0) n (%)
Overall response rate (WM (n = 2)): 1 (50.0) n (%)
Partial response rate (PR or better) (WM (n = 2)): 1 (50.0) n (%)
complete response rate (CRR) (all 44 patients): 18.2%
overall response rate (ORR) (all 44 patients): 52.3%
median PFS (all patients): 16.4 months
median DOR (PR‐L or better) (all responders): 13.9 months
median time to response (all subtypes, responders (n = 23)): 2.8 months
Complete response rate [1]: 2 (40.0) n (%)
Overall response rate [1]: 5 (100.0) n (%)
Partial response rate (PR or better) [1]: 4 (80.0) n (%)
Complete response rate [2]: 1 (20.0) n (%)
Overall response rate [2]: 3 (60.0) n (%)
Partial response rate (PR or better) [2]: 3 (60.0) n (%)
Complete response rate [3]: 3 (27.3) n (%)
Overall response rate [3]: 8 (72.7) n (%)
Partial response rate (PR or better) [3]: 7 (63.6) n (%)
Complete response rate (part I, 160 mg BID, WM (n = 1)): 0 (0.0) n (%)
Overall response rate (part I, 160 mg BID, WM (n = 1)): 0 (0.0) n (%)
Partial response rate (PR or better) (part I, 160 mg BID, WM (n = 1)): 0 (0.0) n (%)
Complete response rate [4]: 1 (25.0) n (%)
Overall response rate [4]: 4 (100.0) n (%)
Partial response rate (PR or better) [4]: 4 (100.0) n (%)
Complete response rate (part I, 320 mg QD, NHL (n = 5)): 1 (20.0) n (%)
Overall response rate (part I, 320 mg QD, NHL (n = 5)): 3 (60.0) n (%)
Partial response rate (PR or better) (part I, 320 mg QD, NHL (n = 5)): 3 (60.0) n (%)
Complete response rate [5]: 2 (20.0) n (%)
Overall response rate [5]: 8 (80.0) n (%)
Partial response rate (PR or better) [5]: 8 (80.0) n (%)
Complete response rate (part I, 320 mg QD, WM (n = 1)): 0 (0.0) n (%)
Overall response rate (part I, 320 mg QD, WM (n = 1)): 1 (100.0) n (%)
Partial response rate (PR or better) (part I, 320 mg QD, WM (n = 1)): 1 (100.0) n (%)
Study day at disease progression (patient 101 016, FL): Day 162
Study day at disease progression (patient 102 002, CLL): Day 672
BOR by investigator (patient 102 004, WM): Stable disease
Study day at disease progression (patient 102 004, WM): Day 336
BOR by investigator (patient 102 006, CLL): PR‐L
Study day at disease progression (patient 102 006, CLL): Day 1345
CRR (patients with CLL/SLL): 33.3%
median overall survival (total population): not reached
